pIC50: −log10 of the molar value. Active and inactive are the calls of the source. No cut-off for these calls is given here.
Tests used:
[1] = target: T1, von Hippel-Lindau disease tumor suppressor/Histone-lysine N-methyltransferase EZH2 (Homo sapiens, UniProt Q15910+P40337); test: PROTAC activity at VHL/EZH2 degradation in MLLr AML cell line human EOL1 cells assessed as protein degradation at 0.3 uM measured after 24 hrs by Western blot analysis; format: cell-based
Method in brief: (§1)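 Cells were seeded at 0.5–2 million per well and treated for 24 h, or for the stated times at 300 nM in the time course. Lysis was in RIPA with protease inhibitors; ~10 μg protein was run on SDS-PAGE and blotted to PVDF. Detection used fluorescent immunoblotting for EZH2, EED and SUZ12, with β-actin as loading control. Blots are representative of two biological experiments.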

[2] = target: T1, von Hippel-Lindau disease tumor suppressor/Histone-lysine N-methyltransferase EZH2; test: PROTAC activity at VHL/EZH2 degradation in human BT-549 cells assessed as protein degradation at 0.1 to 3 uM measured after 48 hrs by Western blot analysis; format: cell-based; settings: dose 0.1-3 µM
Method in brief: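 BT549 (RPMI-1640) and MDA-MB-468 (DMEM) cells were treated for 48 h. RIPA lysates (~10 μg) were immunoblotted for EZH2 with β-actin as loading control. Blots are representative of three biological experiments.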

[3] = target: Histone-lysine N-methyltransferase EZH2 (Homo sapiens) (UniProt Q15910); test: Inhibition of human EZH2 assessed as methyltransferase activity using Core Histone as substrate at 10 uM by radioisotope based MT HotSpot assay relative to control
Method in brief: (§2)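 Radioisotope-based methyltransferase assay (MT HotSpot) run by a contract lab. Compound was tested at 10 μM against a panel of 20 methyltransferases, in duplicate. Values are means ± SD of two replicates.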

[4] = target: T1, von Hippel-Lindau disease tumor suppressor/Histone-lysine N-methyltransferase EZH2; test: PROTAC activity at VHL/EZH2 degradation in human MV4-11 cells assessed as protein degradation at 0.03 to 0.3 microM measured after 24 hrs by Western blot analysis; format: cell-based; settings: dose 0.03-0.3 µM; method in brief: as §1
[5] = target: T1, von Hippel-Lindau disease tumor suppressor/Histone-lysine N-methyltransferase EZH2; test: PROTAC activity at VHL/EZH2 degradation in MLLr AML cell line human EOL1 cells assessed as protein degradation at 0.5 uM measured after 24 hrs by Western blot analysis; format: cell-based; method in brief: as §1
[6] = target: Protein arginine N-methyltransferase 6 (Homo sapiens) (UniProt Q96LA8); test: Inhibition of human PRMT6 assessed as methyltransferase activity using GST-GAR as substrate at 10 uM by radioisotope based MT HotSpot assay relative to control; method in brief: as §2
[7] = Plasma concentration in mouse at 50 mg/kg, ip measured after 9 hrs; settings: in vivo
[8] = target: T1, von Hippel-Lindau disease tumor suppressor/Histone-lysine N-methyltransferase EZH2; test: PROTAC activity at VHL/EZH2 degradation in human RS4-11 cells assessed as protein degradation at 0.3 uM measured after 24 hrs by Western blot analysis; format: cell-based; method in brief: as §1
[9] = target: T1, von Hippel-Lindau disease tumor suppressor/Histone-lysine N-methyltransferase EZH2; test: PROTAC activity at VHL/EZH2 degradation in MLLr AML cell line human EOL1 cells assessed as protein degradation at 0.5 uM measured after 24 hrs in presence of 5 uM EPZ-6438 by Western blot analysis; format: cell-based
Method in brief: (§3)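 EOL-1 cells were pre-treated for 2 h with MLN4924 (0.05 μM), EPZ-6438 (5 μM) or VHL-1 (5 μM), then given 0.5 μM degrader for 24 h. EZH2 was assessed by Western blot against β-actin. Blots are representative of two biological experiments.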

[10] = target: Histone-lysine N-methyltransferase EHMT1 (Homo sapiens) (UniProt Q9H9B1); test: Inhibition of human GLP assessed as methyltransferase activity using Histone H3 as substrate at 10 uM by radioisotope based MT HotSpot assay relative to control
[11] = target: von Hippel-Lindau disease tumor suppressor/Polycomb protein SUZ12 (Homo sapiens) (UniProt Q15022+P40337); test: PROTAC activity at VHL/SUZ12 degradation in MLLr AML cell line human EOL1 cells assessed as protein degradation at 1 to 1000 nM […] measured after 1 to 24 hrs by Western blot analysis; format: cell-based; settings: dose 1-1000 nM, time 1-24 hrs; method in brief: as §1
MV4-11 = test: Anti-proliferative activity against human MV4-11 cells assessed as cell viability measured after 5 days incubation by CCK-8 assay; format: functional, cell-based; settings: MV4-11, 120 h
Method in brief: (§4)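 Cells plated at 3,000–10,000 per well and exposed to serial dilutions for 5 days at 37 °C. CCK-8 (1x) was added for 2–4 h, with absorbance read at 450 nm against a 690 nm reference. IC50 was taken from curve fits. Leukemia lines were grown in RPMI-1640, K562 in IMDM and MDA-MB-468 in DMEM, all with 10 % FBS. Values are means ± SD of two biological experiments (three for BT549 and MDA-MB-468).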

[12] = target: T1, von Hippel-Lindau disease tumor suppressor/Histone-lysine N-methyltransferase EZH2; test: PROTAC activity at VHL/EZH2 degradation in MLLr AML cell line human EOL1 cells assessed as protein degradation at 0.5 uM measured after 24 hrs in presence of 5 uM VHL-1 by Western blot analysis; format: cell-based; method in brief: as §3
[13] = target: PRMT5/MEP50 complex (Homo sapiens) (UniProt O14744+Q9BQA1); test: Inhibition of human PRMT5/MEP50 assessed as methyltransferase activity using Histone H2A as substrate at 10 uM by radioisotope based MT HotSpot assay relative to control; format: protein-complex assay; method in brief: as §2
[14] = target: von Hippel-Lindau disease tumor suppressor/Polycomb protein EED (Homo sapiens) (UniProt O75530+P40337); test: PROTAC activity at VHL/EED degradation in MLLr AML cell line human EOL1 cells assessed as protein degradation at 1 to 1000 nM measured after 1 to 24 hrs by Western blot analysis; format: cell-based; settings: dose 1-1000 nM, time 1-24 hrs; method in brief: as §1
BT-549 [15] = test: Anti-proliferative activity against human BT-549 cells assessed as cell growth inhibition measured after 5 days incubation by CCK-8 assay; format: functional, cell-based; settings: BT-549, 120 h; method in brief: as §4
[16] = target: Histone-lysine N-methyltransferase SMYD3 (Homo sapiens) (UniProt Q9H7B4); test: Inhibition of human SMYD3 assessed as methyltransferase activity using MEKK2 as substrate at 10 uM by radioisotope based MT HotSpot assay relative to control; method in brief: as §2
BT-549 [17] = test: Inhibition of cell growth in human BT-549 cell spheroid TNBC model assessed as reduction in size of spheroid at 2.5 to 20 uM measured after 5 days by 3D cell culture assay; format: functional, cell-based; settings: dose 2.5-20 µM, time 5.0 day
Method in brief: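 BT549 cells were coated with nanoshuttle (1 μL per 2000 cells, 24 h) and magnetically levitated in low-adhesion plates. They were grown 7 days at 37 °C until a single solid spheroid formed, then treated 5 d with compound or DMSO. Spheroid area was measured from images, and viability by CellTiter-Glo 3D. Data are means ± SD of three biological experiments, analysed by one-way ANOVA.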

[18] = target: Histone-lysine N-methyltransferase EHMT2 (Homo sapiens) (UniProt Q96KQ7); test: Inhibition of human G9a assessed as methyltransferase activity using Histone H3 as substrate at 10 uM by radioisotope based MT HotSpot assay relative to control; method in brief: as §2
[19] = target: Histone-lysine N-methyltransferase, H3 lysine-36 specific (Homo sapiens) (UniProt Q96L73); test: Inhibition of human NSD1 assessed as methyltransferase activity using Nucleosomes as substrate at 10 uM by radioisotope based MT HotSpot assay relative to control; method in brief: as §2

T1 sequence (P40337 whole entry, looked up): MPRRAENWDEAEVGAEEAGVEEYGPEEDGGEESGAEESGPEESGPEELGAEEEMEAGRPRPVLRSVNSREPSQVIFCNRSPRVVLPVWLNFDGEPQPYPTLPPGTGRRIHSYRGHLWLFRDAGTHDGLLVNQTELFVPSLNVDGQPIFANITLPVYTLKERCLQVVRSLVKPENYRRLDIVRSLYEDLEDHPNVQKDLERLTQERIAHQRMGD
T1 sequence (Q15910 whole entry, looked up): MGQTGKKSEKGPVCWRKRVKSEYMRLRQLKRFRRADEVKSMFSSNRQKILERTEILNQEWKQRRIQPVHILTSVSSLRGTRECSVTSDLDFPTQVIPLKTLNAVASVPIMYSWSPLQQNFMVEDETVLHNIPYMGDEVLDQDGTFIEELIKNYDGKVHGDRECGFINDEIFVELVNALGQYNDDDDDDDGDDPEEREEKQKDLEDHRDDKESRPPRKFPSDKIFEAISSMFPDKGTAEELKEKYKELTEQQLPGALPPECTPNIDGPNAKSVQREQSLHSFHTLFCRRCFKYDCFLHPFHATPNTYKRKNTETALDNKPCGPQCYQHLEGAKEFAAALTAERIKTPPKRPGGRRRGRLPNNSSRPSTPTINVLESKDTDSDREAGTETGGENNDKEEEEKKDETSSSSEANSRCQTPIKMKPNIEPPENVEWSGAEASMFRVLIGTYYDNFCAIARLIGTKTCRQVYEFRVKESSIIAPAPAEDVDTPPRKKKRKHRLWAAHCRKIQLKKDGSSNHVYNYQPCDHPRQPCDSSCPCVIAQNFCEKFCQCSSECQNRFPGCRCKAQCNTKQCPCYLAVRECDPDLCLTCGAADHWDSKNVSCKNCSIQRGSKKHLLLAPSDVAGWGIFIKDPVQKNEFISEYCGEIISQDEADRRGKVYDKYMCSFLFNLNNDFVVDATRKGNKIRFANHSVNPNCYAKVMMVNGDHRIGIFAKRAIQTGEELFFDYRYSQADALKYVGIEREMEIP
Chain of Histone-lysine N-methyltransferase EHMT2 (Homo sapiens) (Q96KQ7 whole entry): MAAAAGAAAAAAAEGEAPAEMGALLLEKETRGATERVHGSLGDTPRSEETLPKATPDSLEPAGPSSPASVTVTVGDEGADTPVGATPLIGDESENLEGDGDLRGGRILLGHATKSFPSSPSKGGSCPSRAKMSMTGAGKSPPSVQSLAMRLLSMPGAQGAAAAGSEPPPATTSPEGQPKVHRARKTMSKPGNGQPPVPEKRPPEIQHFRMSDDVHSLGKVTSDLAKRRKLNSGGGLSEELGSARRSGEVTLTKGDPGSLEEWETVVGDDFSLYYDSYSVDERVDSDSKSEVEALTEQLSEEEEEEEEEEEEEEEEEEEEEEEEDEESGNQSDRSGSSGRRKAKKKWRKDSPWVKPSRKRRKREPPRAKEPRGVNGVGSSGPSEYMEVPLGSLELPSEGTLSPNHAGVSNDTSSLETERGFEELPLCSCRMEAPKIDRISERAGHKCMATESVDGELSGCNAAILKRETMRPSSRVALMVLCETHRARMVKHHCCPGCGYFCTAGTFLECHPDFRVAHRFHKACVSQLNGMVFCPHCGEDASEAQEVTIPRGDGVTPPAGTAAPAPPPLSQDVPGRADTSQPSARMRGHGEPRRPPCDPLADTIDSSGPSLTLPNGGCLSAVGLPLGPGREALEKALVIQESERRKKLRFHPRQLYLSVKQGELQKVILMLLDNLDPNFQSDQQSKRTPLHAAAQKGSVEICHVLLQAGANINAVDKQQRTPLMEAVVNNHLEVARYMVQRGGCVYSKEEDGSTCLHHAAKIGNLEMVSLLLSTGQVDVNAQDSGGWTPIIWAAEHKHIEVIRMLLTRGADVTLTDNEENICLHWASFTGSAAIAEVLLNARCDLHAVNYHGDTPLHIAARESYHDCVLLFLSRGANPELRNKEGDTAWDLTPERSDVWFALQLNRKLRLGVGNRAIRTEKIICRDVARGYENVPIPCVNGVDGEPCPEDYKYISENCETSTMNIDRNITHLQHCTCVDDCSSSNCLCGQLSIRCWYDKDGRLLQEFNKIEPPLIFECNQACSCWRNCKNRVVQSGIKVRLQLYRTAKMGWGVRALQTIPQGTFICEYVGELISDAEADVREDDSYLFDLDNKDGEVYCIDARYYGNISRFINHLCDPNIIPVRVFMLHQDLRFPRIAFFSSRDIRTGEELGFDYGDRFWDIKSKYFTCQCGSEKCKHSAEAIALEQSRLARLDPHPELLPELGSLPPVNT
Chain of von Hippel-Lindau disease tumor suppressor/Polycomb protein SUZ12 (Homo sapiens) (P40337 whole entry, looked up): as the sequence (P40337 whole entry, looked up) above
Chain of von Hippel-Lindau disease tumor suppressor/Polycomb protein SUZ12 (Homo sapiens) (Q15022 whole entry, looked up): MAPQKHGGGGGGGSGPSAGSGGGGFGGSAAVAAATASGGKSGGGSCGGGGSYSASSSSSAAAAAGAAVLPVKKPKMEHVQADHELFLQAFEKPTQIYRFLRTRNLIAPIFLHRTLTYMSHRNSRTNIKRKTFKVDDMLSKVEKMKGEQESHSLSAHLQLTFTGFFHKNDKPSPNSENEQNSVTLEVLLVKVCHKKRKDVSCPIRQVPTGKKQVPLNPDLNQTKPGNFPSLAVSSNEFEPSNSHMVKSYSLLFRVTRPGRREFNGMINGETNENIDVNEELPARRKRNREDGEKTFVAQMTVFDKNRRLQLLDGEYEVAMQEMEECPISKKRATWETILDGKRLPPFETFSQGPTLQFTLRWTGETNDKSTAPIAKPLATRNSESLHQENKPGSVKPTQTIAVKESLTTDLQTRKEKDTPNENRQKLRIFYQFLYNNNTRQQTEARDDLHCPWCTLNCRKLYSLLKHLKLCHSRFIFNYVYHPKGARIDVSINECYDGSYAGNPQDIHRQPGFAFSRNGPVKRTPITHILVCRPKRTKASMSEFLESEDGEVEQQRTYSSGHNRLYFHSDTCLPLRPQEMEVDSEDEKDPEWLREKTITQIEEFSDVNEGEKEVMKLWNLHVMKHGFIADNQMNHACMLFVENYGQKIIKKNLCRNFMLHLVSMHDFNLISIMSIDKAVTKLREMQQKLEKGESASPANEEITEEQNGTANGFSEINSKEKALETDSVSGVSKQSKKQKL
Chain of Histone-lysine N-methyltransferase EHMT1 (Homo sapiens) (Q9H9B1 whole entry, looked up): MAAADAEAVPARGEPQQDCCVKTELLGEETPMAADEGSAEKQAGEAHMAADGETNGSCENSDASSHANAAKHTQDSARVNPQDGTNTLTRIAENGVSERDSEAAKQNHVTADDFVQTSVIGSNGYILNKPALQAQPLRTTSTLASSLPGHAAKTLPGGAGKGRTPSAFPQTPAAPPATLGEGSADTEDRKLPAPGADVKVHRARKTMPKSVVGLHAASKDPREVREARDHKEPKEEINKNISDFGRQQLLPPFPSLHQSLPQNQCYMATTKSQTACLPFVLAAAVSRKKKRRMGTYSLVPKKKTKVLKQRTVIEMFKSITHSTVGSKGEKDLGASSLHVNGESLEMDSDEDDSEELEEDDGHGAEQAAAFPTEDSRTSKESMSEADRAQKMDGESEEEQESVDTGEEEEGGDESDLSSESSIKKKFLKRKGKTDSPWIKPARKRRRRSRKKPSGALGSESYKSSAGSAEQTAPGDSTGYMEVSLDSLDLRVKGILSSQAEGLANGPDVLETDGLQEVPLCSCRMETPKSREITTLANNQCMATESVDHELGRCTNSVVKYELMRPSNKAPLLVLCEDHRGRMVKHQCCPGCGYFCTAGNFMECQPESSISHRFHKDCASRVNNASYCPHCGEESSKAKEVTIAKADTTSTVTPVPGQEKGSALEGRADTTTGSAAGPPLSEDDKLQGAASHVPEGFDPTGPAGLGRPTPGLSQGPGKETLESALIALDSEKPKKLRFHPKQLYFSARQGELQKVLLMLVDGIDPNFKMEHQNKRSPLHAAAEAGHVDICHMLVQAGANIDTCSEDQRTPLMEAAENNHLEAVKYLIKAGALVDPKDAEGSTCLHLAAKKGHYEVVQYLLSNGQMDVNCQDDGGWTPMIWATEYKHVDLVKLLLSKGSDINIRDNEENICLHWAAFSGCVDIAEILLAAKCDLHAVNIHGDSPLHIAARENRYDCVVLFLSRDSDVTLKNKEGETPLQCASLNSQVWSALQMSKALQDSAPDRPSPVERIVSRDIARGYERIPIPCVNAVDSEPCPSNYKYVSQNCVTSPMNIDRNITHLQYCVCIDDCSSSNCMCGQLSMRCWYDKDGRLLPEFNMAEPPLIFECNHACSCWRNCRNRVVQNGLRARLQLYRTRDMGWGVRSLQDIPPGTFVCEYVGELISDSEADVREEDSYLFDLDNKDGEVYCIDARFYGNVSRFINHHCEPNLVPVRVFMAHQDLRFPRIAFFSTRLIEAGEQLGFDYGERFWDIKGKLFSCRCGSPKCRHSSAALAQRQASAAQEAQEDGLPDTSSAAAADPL
Chain of Histone-lysine N-methyltransferase SMYD3 (Homo sapiens) (Q9H7B4 whole entry): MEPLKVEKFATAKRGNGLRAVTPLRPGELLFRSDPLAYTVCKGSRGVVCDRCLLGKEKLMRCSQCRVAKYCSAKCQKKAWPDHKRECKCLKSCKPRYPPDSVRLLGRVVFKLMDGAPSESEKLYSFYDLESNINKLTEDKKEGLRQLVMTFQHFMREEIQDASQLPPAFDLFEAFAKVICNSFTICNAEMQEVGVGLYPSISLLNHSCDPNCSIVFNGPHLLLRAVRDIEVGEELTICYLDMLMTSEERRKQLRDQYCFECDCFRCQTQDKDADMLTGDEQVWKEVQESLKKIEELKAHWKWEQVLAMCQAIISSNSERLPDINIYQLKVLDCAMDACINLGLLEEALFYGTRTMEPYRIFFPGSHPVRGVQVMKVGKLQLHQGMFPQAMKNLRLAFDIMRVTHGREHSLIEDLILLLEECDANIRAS
Chain of Protein arginine N-methyltransferase 6 (Homo sapiens) (Q96LA8 whole entry, looked up): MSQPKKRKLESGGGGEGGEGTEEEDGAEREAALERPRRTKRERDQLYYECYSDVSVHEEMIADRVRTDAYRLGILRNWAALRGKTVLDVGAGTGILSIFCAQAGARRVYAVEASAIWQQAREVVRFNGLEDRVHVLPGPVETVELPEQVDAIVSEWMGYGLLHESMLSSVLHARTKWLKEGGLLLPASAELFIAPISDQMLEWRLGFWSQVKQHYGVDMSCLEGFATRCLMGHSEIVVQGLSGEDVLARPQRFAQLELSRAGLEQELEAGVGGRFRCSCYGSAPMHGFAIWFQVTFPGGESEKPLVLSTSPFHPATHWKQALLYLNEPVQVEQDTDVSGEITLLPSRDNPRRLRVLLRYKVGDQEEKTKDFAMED

- Activity [1]: 100%
- Activity [2]: Active
- inhibition [3]: Active
- Activity [4]: 100%
- Activity [5]: Active
- inhibition [6]: < 50%
- plasma concentration [7]: Stable
- Activity [8]: Active
- Activity [9]: inactive
- inhibition [10]: < 50%
- Activity [11]: Active
- pIC50 (MV4-11): 6.77
- Activity [12]: inactive
- inhibition [13]: < 50%
- Activity [14]: Active
- pIC50 (BT-549 [15]): 5.84
- inhibition [16]: < 50%
- inhibition [18]: < 50%
- inhibition [19]: < 50%
SMILES: CCN(c1cc(-c2ccc(CN3CCN(CCC(=O)NCCCCCCCCCCC(=O)N[C@H](C(=O)N4C[C@H](O)C[C@H]4C(=O)NCc4ccc(-c5scnc5C)cc4)C(C)(C)C)CC3)cc2)cc(C(=O)NCc2c(C)cc(C)[nH]c2=O)c1C)C1CCOCC1
- inhibition (BT-549 [17]): Active
